Laboratory results from ChEMBL document CHEMBL1132283, “Further studies on the Dmt-Tic pharmacophore: hydrophobic substituents at the C-terminus endow delta antagonists to manifest mu agonism or mu antagonism” (J Med Chem, 1999).
Where a SMILES comes first, the peptide text is derived from it. [ ]: non-standard residue; d: D form. The star is where a group is joined. Dmt = Cc1cc(O)cc(C)c1C[C@H](N)C(=O)O; Tic = O=C(O)[C@@H]1Cc2ccccc2CN1; NHNH2 = NN*

Species: Mus musculus
Assay: Antagonistic functional bioactivity against delta-receptor from mouse vas deferens(MVD).
Settings: not given

For `Cc1cc(O)cc(C)c1C[C@H](N)C(=O)N1Cc2ccccc2C[C@H]1CC(=O)O`, which Ke is on record?
Its Ke is 1.41 nM.

Which Ke does the source give for `Cc1cc(O)cc(C)c1C[C@H](N)C(=O)N1Cc2ccccc2C[C@H]1C(=O)N[C@@H](C)C(=O)NC12C[C@H]3C[C@@H](C1)C[C@@H](C2)C3` here?
The Ke was 0.51 nM.

Which results are given for `CNC(=O)[C@@H]1Cc2ccccc2CN1C(=O)[C@@H](N)Cc1c(C)cc(O)cc1C` (H-[Dmt]-[Tic]-NHMe)?
EC50: 21200 nM; Ke: >10000 nM

Which Ke does the source give for `Cc1cc(O)cc(C)c1C[C@@H](C(=O)N1Cc2ccccc2C[C@H]1C(=O)NC(C)(C)C)N(C)C` here?
The Ke was 14.1 nM.

Same assay, conditions: read-out: pA2 (converted)

For `Cc1cc(O)cc(C)c1C[C@H](N)C(=O)N1Cc2ccccc2C[C@H]1CC(=O)O`, which Kb is on record?
Its Kb is 1.58 nM.

Which Kb does the source give for `Cc1cc(O)cc(C)c1C[C@H](N)C(=O)N1Cc2ccccc2C[C@H]1C(=O)N[C@@H](C)C(=O)NC12C[C@H]3C[C@@H](C1)C[C@@H](C2)C3` here?
Its Kb is 0.513 nM.

With `Cc1cc(O)cc(C)c1C[C@@H](C(=O)N1Cc2ccccc2C[C@H]1C(=O)NC(C)(C)C)N(C)C` as the compound, how does the Kb read?
Its Kb is 14.1 nM.

Target: T1, Opioid receptors; mu & delta (Rattus norvegicus) (UniProt P33533+P33535)
T1 sequence (P33533 whole entry, looked up): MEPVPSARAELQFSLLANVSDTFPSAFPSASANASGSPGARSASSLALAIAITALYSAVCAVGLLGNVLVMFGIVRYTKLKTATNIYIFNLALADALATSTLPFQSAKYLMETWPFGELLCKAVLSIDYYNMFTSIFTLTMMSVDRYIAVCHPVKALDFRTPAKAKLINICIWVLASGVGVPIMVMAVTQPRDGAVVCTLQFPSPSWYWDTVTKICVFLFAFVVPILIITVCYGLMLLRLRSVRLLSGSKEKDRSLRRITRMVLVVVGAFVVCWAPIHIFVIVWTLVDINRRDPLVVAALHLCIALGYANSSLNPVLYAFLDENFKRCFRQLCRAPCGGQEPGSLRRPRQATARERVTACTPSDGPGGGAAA
T1 sequence (P33535 whole entry, looked up): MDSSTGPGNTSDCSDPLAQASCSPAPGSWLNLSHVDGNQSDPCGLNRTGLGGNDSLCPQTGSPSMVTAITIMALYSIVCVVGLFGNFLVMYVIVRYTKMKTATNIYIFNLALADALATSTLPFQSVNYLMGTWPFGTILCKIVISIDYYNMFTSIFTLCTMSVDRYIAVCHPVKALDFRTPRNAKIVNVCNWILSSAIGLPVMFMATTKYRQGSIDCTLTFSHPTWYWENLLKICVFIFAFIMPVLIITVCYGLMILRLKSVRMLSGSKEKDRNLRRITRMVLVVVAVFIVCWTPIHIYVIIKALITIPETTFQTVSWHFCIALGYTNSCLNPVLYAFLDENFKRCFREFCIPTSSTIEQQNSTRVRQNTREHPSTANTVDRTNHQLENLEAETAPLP
Assay: Agonist activity ratio (Ki of mu receptors compared to Ki of delta receptors).
Assay type: functional
Settings: not given

With `COC(=O)[C@@H]1Cc2ccccc2CN1C(=O)[C@@H](N)Cc1c(C)cc(O)cc1C` (H-[Dmt]-[Tic]-OMe) as the compound, how does the Ratio read?
Its Ratio is 44.

How did the Ratio turn out when `Cc1cc(O)cc(C)c1CC(CN)C(=O)N1Cc2ccccc2C[C@H]1C(=O)O` (some centres not stated) was run?
Its Ratio is 155.

How did the Ratio turn out when `Cc1cc(O)cc(C)c1C[C@H](N)C(=O)N1Cc2ccccc2C[C@H]1C(=O)NN` (H-[Dmt]-[Tic]-NHNH2) was run?
Its Ratio is 86.

With `COC(=O)[C@H](C)NC(=O)[C@@H]1Cc2ccccc2CN1C(=O)[C@@H](N)Cc1c(C)cc(O)cc1C` (H-[Dmt]-[Tic]-Ala-OMe) as the compound, how does the Ratio read?
The Ratio was 48.

`Cc1cc(O)cc(C)c1C[C@H](N)C(=O)N1Cc2ccccc2C[C@H]1C(=O)Nc1nn[nH]n1` was tested. Which Ratio did it give?
The Ratio was 53.

`Cc1cc(O)cc(C)c1C[C@@H](C(=O)N1Cc2ccccc2C[C@H]1C(=O)O)n1cccc1` was tested. Which Ratio did it give?
The Ratio was 338.

Species: Cavia porcellus
Assay: Antagonistic functional bioactivity against […]-receptor from guinea pig ileum(GPI)
Settings: not given

`Cc1cc(O)cc(C)c1C[C@H](N)C(=O)N1Cc2ccccc2C[C@H]1C(=O)Nc1nn[nH]n1` was tested. Which EC50 did it give?
Its EC50 is 8200 nM.

For `Cc1cc(O)cc(C)c1C[C@@H](C(=O)N1Cc2ccccc2C[C@H]1C(=O)O)n1cccc1`, which EC50 is on record?
The EC50 was > 10000 nM.

Target: T2, Delta-type opioid receptor (Rattus norvegicus, UniProt P33533)
T2 sequence (P33533 whole entry): as the sequence (P33533 whole entry, looked up) above
Assay: Binding affinity at Opioid receptor delta 1 from rat brain synaptosomal preparations by H-Dmt-Tic-OH displacement.
Settings: not given

With `Cc1cc(O)cc(C)c1C[C@H](N)C(=O)N1Cc2ccccc2C[C@H]1C(=O)N[C@@H](C)C(=O)NC12C[C@H]3C[C@@H](C1)C[C@@H](C2)C3` as the compound, how does the Ki read?
The Ki was 0.04 nM.

Species: Cavia porcellus
Assay: Antagonistic functional bioactivity against […]-receptor from guinea pig ileum(GPI).
Settings: not given

How did the EC50 turn out when `Cc1cc(O)cc(C)c1C[C@H](N)C(=O)N1Cc2ccccc2C[C@H]1CC(=O)O` was run?
Its EC50 is > 10000 nM.

Which EC50 does the source give for `Cc1cc(O)cc(C)c1C[C@H](N)C(=O)N1Cc2ccccc2C[C@H]1C(=O)N[C@@H](C)C(=O)NC12C[C@H]3C[C@@H](C1)C[C@@H](C2)C3` here?
Its EC50 is 1000 nM.

What does the source list for `CNC(=O)[C@@H]1Cc2ccccc2CN1C(=O)[C@@H](N)Cc1c(C)cc(O)cc1C` (H-[Dmt]-[Tic]-NHMe)?
EC50: > 10000 nM; Ke: 1.15 nM

For `Cc1cc(O)cc(C)c1C[C@@H](C(=O)N1Cc2ccccc2C[C@H]1C(=O)NC(C)(C)C)N(C)C`, which EC50 is on record?
Its EC50 is > 10000 nM.

And the Ke?
Its Ke is 0.3 nM.

Same assay, conditions: read-out: pA2 (converted)

For `CNC(=O)[C@@H]1Cc2ccccc2CN1C(=O)[C@@H](N)Cc1c(C)cc(O)cc1C` (H-[Dmt]-[Tic]-NHMe), which Kb is on record?
Its Kb is 1150 nM.

How did the Kb turn out when `Cc1cc(O)cc(C)c1C[C@@H](C(=O)N1Cc2ccccc2C[C@H]1C(=O)NC(C)(C)C)N(C)C` was run?
Its Kb is 302 nM.

Target: T2, Delta-type opioid receptor
Assay: Binding affinity at Opioid receptor delta 1 from rat brain synaptosomal preparations by [3H]N,N-(Me)2-Dmt-Tic-OH displacement.
Settings: not given
Method in brief: (§1)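 Nonspecific binding was set with 2 μM unlabeled peptide, followed by GF/C filtration. Duplicates at 5–9 doses, ≥3 preparations; Ki by Cheng–Prusoff, mean ± SEM.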

Which Ki does the source give for `Cc1cc(O)cc(C)c1C[C@H](N)C(=O)N1Cc2ccccc2C[C@H]1C(=O)N[C@@H](C)C(=O)NC12C[C@H]3C[C@@H](C1)C[C@@H](C2)C3` here?
Its Ki is 0.073 nM.

Target: Mu-type opioid receptor (Rattus norvegicus, UniProt P33535)
Sequence (P33535 whole entry): as the sequence (P33535 whole entry, looked up) above
Assay: Binding affinity at Opioid receptor mu 1 from rat brain synaptosomal preparations by [3H]DAGO displacement.
Settings: not given
Method in brief: as §1

Which Ki does the source give for `Cc1cc(O)cc(C)c1C[C@H](N)C(=O)N1Cc2ccccc2C[C@H]1C(=O)N[C@@H](C)C(=O)NC12C[C@H]3C[C@@H](C1)C[C@@H](C2)C3` here?
Its Ki is 2.52 nM.

Species: Mus musculus
Assay: Antagonistic functional bioactivity against delta-receptor from mouse vas deferens(MVD)
Settings: not given

How did the Ke turn out when `Cc1cc(O)cc(C)c1C[C@H](N)C(=O)N1Cc2ccccc2C[C@H]1C(=O)Nc1nn[nH]n1` was run?
Its Ke is 36.3 nM.

How did the Ke turn out when `Cc1cc(O)cc(C)c1C[C@@H](C(=O)N1Cc2ccccc2C[C@H]1C(=O)O)n1cccc1` was run?
Its Ke is 408 nM.

Same assay, conditions: read-out: pA2 (converted)

Which Kb does the source give for `Cc1cc(O)cc(C)c1C[C@H](N)C(=O)N1Cc2ccccc2C[C@H]1C(=O)Nc1nn[nH]n1` here?
The Kb was 36.3 nM.

For `Cc1cc(O)cc(C)c1C[C@@H](C(=O)N1Cc2ccccc2C[C@H]1C(=O)O)n1cccc1`, which Kb is on record?
The Kb was 407 nM.

Target: T1, Opioid receptors; mu & delta (Rattus norvegicus)
Assay: Antagonistic activity ratio (Ki of mu receptors compared to Ki of delta receptors).
Assay type: functional
Settings: not given

Which Ratio does the source give for `COC(=O)[C@@H]1Cc2ccccc2CN1C(=O)[C@@H](N)Cc1c(C)cc(O)cc1C` (H-[Dmt]-[Tic]-OMe) here?
The Ratio was 0.8.

For `Cc1cc(O)cc(C)c1CC(CN)C(=O)N1Cc2ccccc2C[C@H]1C(=O)O` (some centres not stated), which Ratio is on record?
Its Ratio is 4.

With `Cc1cc(O)cc(C)c1C[C@H](N)C(=O)N1Cc2ccccc2C[C@H]1C(=O)NN` (H-[Dmt]-[Tic]-NHNH2) as the compound, how does the Ratio read?
Its Ratio is 2.

With `COC(=O)[C@H](C)NC(=O)[C@@H]1Cc2ccccc2CN1C(=O)[C@@H](N)Cc1c(C)cc(O)cc1C` (H-[Dmt]-[Tic]-Ala-OMe) as the compound, how does the Ratio read?
Its Ratio is 83.

How did the Ratio turn out when `Cc1cc(O)cc(C)c1C[C@H](N)C(=O)N1Cc2ccccc2C[C@H]1C(=O)Nc1nn[nH]n1` was run?
The Ratio was 4.

Which Ratio does the source give for `Cc1cc(O)cc(C)c1C[C@@H](C(=O)N1Cc2ccccc2C[C@H]1C(=O)O)n1cccc1` here?
The Ratio was 562.
